MEKK2mut PB1 HTS: signal of MEK5 binding to mutant human MEKK2 PB1 domain; AID 1530; 290,000 compounds, 0.35% hits; percent response, % at 10 µM; bead flow cytometry, Alexa488-MEK5 binding to MEKK2 mutant; in the data active means percent response above about 24%, passing the limit was not always enough
Dynein cargo inh: dynein cargo transport inhibition; z-score, hits read low; 3617.4 mouse cells, GR-EGFP nuclear translocation imaging; test concentration mostly 20 µM; stimulated with dexamethasone, 1 µM; hits give low values; 220,000 compounds, 0.47% hits;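 active means plate z-score of nuclear minus cytoplasmic receptor signal below a set negative limit, without overly bright fluorescence or cell loss, cut at about -3.5 in these data, passing the limit was not always enough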;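 further: z-score of nuclear minus cytoplasmic ring GR-EGFP intensity difference per well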
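Buffer or medium: Induction medium lacking tetracycline, stripped serum | Also added: Dexamethasone agonist, 1.0 µM final, for 30 min | Timing: 48 h induction, 1 h compound, 30 min dex at 37 °C | Detection: Formaldehyde fixation, Hoechst nuclear stain, 10x automated fluorescence imaging | Measure: Nuclear versus cytoplasmic GR-EGFP signal, averaged per well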
ATG4B inh: ATG4B (human) cysteine protease inhibition; 340,000 compounds, 0.51% hits; ATG4B cleavage of LC3-PLA2, NBD-HPC fluorescence, 1 h; Q9Y4P1; inhibition, % at 8.33 µM; in the data active means inhibition above about 40%
B2AR ag: activates human beta-2 adrenergic receptor causing internalization | P07550 | Am2.2-beta2AR cells, FAP receptor internalization, flow cytometry | response, % (test concentration not listed) | 340,000 compounds, 0.43% hits | AID 504454;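 active means response above a set limit, near 3 SD of response in nonfluorescent compounds, cut at about 42% in these data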
Target sequence (P07550 whole entry, looked up): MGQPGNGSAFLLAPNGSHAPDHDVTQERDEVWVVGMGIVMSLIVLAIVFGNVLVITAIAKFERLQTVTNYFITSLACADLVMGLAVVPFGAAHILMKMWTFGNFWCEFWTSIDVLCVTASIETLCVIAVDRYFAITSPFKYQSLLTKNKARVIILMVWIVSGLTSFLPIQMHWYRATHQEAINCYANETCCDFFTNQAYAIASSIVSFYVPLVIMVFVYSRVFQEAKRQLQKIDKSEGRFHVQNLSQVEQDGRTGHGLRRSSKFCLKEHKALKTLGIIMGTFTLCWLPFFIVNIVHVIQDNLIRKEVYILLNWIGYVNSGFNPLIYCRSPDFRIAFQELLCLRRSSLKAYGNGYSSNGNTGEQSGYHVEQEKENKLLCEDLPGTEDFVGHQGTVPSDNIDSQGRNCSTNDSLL
MEKK2 WT-MEK5: raises or lowers MEK5 binding to wildtype human MEKK2 PB1 domain. 290,000 compounds, 1.1% hits. binding response (% of control), % at 10 µM. Q9Y2U5. bead flow cytometry, Alexa488-MEK5 binding to MEKK2 WT; actives lie on both sides. AID 1531; in the data active means binding response below about 67% or above about 130%
MEKK3 PB1 HTS: modulators (inhibitors or enhancers) of MEK5 binding to human MEKK3 PB1 domain; AID 1529; binding response (% of control), % at 10 µM; Q99759; bead-based flow cytometry, Alexa488-MEK5 binding to MEKK3; actives lie on both sides; 0 = blocked by unlabeled MEK5, 100 = vehicle; 290,000 compounds, 1.4% hits;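 active means binding response more than 3 SD above or below the average of its plate-row segment, actives on both sides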;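 further: Alexa488 bead fluorescence after subtracting the streptavidin-only scavenger bead signal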
ATG4B confirm: ATG4B (human) inhibition, single-dose confirmed | shares compounds with ATG4B inh | ATG4B protease fluorescent substrate cleavage assay | inhibition, % at 8.33 µM | 320 compounds, 92% hits; in the data active means inhibition above about 39%
PLA2 ctr: inhibits human PLA2, flagging false ATG4B inhibitors | 1,600 compounds, 66% hits | inhibition, % at 8.33 µM | AID 588402 | shares compounds with ATG4B inh | purified PLA2, NBD-C6-HPC fluorescence, 45 min; in the data active means inhibition above about 50%
Target sequence (P04054 whole entry, looked up): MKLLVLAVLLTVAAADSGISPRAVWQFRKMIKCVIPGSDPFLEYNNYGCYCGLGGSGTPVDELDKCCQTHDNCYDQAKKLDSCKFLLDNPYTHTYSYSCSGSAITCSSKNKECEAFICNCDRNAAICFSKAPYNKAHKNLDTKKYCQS
* hit, by the source's call; . = no result given. Compounds with a hit are over-represented: about 2.9% of the library has one in this group of screens.

SMILES	MEKK2mut PB1 HTS	Dynein cargo inh	ATG4B inh	B2AR ag	MEKK2 WT-MEK5	MEKK3 PB1 HTS	PLA2 ctr	others
Cc1ccc(NC2=C/C(=N\S(=O)(=O)c3cccs3)c3ccccc3C2=O)c(C)c1	5.0	-2.15	56.3*	63.7*	106.0	108.0	60.5*
Cc1ccc(C(=O)N2CCN(Cc3ccccc3)CC2)cc1S(=O)(=O)N1CCOCC1	.	.	-9.0	18.0	.	.	.
COc1ccccc1NS(=O)(=O)c1cccc(N=C2N=C(N)c3ccccc32)c1	-11.0	-0.432	53.7*	-2.0	95.0	96.0	56.9*
O=C(Nc1nc(-c2cccc([N+](=O)[O-])c2)cs1)c1cccc([N+](=O)[O-])c1C(=O)O	-13.0	0.501	79.2*	-3.0	84.0	92.0	81.9*
CC1CCc2sc(C(=O)OCC(=O)NC(C)C)cc2C1 (stereo not drawn)	-9.0	0.593	-6.5	-0.1	89.0	96.0	.
C/C(=C\C(=O)c1ccc(Br)cc1)NCc1ccc(C)cc1	3.0	0.205	7.2	-1.9	102.0	104.0	.
Nc1nn(-c2ccccc2)c(N)c1N=Nc1ccccc1F	0.0	0.411	69.6*	3.7	102.0	129.0*	71.9*
CN1CCS/C1=C/C=C1/SC(=S)N(Cc2ccccc2)C1=O	-2.0	-0.401	82.0*	-99.9	69.0	95.0	80.3*
CC(C)(C)CN1CCN(CCCc2ccccc2)C(CCO)C1 (stereo not drawn)	2.0	.	-2.3	-13.4	107.0	105.0	.
COc1ccc(-c2nn(-c3ccccc3)cc2C(=O)O)cc1	17.0	-0.982	-15.5	-7.8	113.0	109.0	.
CS(=O)(=O)Nc1ccc(C2=NN(C(=O)C3CCCCC3)C(c3cccs3)C2)cc1 (stereo not drawn)	-2.0	0.67	76.7*	4.7	83.0	100.0	80.8*
CCOc1c(Br)cc(C(N)=O)cc1OCc1ccccc1	-1.0	-0.773	78.7*	2.7	95.0	94.0	80.1*
CCN(CC)c1ccc(/C=N/NC(=O)c2cc(C)nc3ccccc23)cc1	-1.0	0.07	-1.7	3.0	101.0	106.0	.
C=CCc1ccccc1OCC(=O)NNC(=S)NCc1ccccc1	4.0	.	68.7*	-1.6	106.0	104.0	68.8*
CCOC(=O)NC(Nc1ccc(C)cn1)(C(F)(F)F)C(F)(F)F	10.0	0.333	1.8	-2.0	117.0	110.0	.
O=C(NCC1CCCN1S(=O)(=O)c1cccs1)c1ccccc1F (stereo not drawn)	.	.	-4.0	-12.1	.	.	.
CN1CCN(c2ccc(NC(=O)c3sc4ccccc4c3Cl)cc2)CC1	2.0	-0.782	-7.4	37.5	121.0	113.0	.
Cc1ccc(S(=O)(=O)Nc2ccccc2C=Nc2cccc(C)c2C)cc1	20.0	2.6	57.4*	2.6	96.0	103.0	61.2*
NC1=NC(=Nc2cccc(S(N)(=O)=O)c2)c2ccccc21	7.0	-0.047	-8.4	0.1	99.0	106.0	.
Cc1nn(-c2ccccc2)c(N)c1N=Nc1ccccc1	-4.0	-0.12	72.6*	5.7	108.0	103.0	81.2*
CN1CCN(C2=Cc3ccccc3Sc3cc(F)c(F)cc32)CC1	10.0	-3.27	-6.1	6.0	123.0	107.0	.
COc1cccc(NS(=O)(=O)c2ccc3c(c2)C2C=CCC2C(c2ccc(C(=O)O)cc2)N3)c1 (stereo not drawn)	-2.0	0.0599	66.6*	-7.5	97.0	100.0	42.4	ATG4B confirm=62.1*
CC(C)c1ccc(C2NC(=O)c3ccccc3O2)cc1 (stereo not drawn)	-1.0	.	40.5*	1.0	94.0	99.0	40.3
CC(C)c1nnc(NC(=O)C2CCCN2C(=O)Nc2cccc(Cl)c2)s1 (stereo not drawn)	-7.0	.	8.2	5.8	98.0	99.0	.
CN(CC(=O)Nc1ccc(C#N)cc1)CC(=O)Nc1ccc(N2CCOCC2)cc1	12.0	-0.187	40.6*	0.6	119.0	99.0	2.5
SMILES	MEKK2mut PB1 HTS	Dynein cargo inh	ATG4B inh	B2AR ag	MEKK2 WT-MEK5	MEKK3 PB1 HTS	PLA2 ctr	others
COc1ccccc1CCc1nnc(CCC(=O)NCCCOc2cccnc2)o1	-2.0	-0.0997	-6.0	-8.7	100.0	100.0	.
Cc1c(Cl)cccc1NC(=S)NCCc1ccc(C(F)(F)F)cc1	-1.0	0.0365	88.5*	9.1	106.0	102.0	93.9*
O=C(Nc1cc(C(=O)Nc2ccccc2C(=O)O)cc(C(=O)Nc2ccccc2C(=O)O)c1)c1ccccc1	11.0	.	67.9*	10.6	111.0	104.0	84.2*
O=C(CCC(=O)Nc1nnc(C2CCCCC2)s1)Nc1ccc(F)cc1	2.0	.	2.6	3.7	99.0	99.0	.
Cc1cccc(C(=O)NC(=S)Nc2ccc(S(=O)(=O)N(C)c3ccccc3)cc2)c1	.	1.42	6.5	-2.1	.	.	.
CCC(c1nnnn1C1CCCC1)N1CCN(c2ccccc2F)CC1 (stereo not drawn)	8.0	-0.248	-3.9	-6.0	105.0	105.0	.
COc1ccc(-c2csc(NC(=O)c3ccccc3NS(=O)(=O)c3ccc(C)cc3)n2)cc1	10.0	0.333	74.4*	20.2	99.0	101.0	67.7*
Cc1nn2c(COc3ccc(NC(=O)c4ccccc4Cl)cc3)nnc2c2ccccc12	0.0	0.283	43.0*	-25.8	107.0	119.0	38.8
Cc1nn(-c2ccccc2)c(N)c1N=Nc1cccc(S(=O)(=O)N2CCOCC2)c1	9.0	-0.276	43.9*	-3.7	102.0	107.0	49.7
CCCn1nnnc1NCc1cccc(Cl)c1	15.0	.	0.8	-2.3	108.0	108.0	.
COc1cc2nc(N(CCCN(C)C)C(=O)c3ccc(S(=O)(=O)N4CCc5ccccc5C4)cc3)sc2cc1OC	.	.	-7.0	16.9	.	.	.
O=C(CNC(=O)N1CC(=O)Nc2ccccc21)NCc1ccccc1Cl	-3.0	.	6.5	-3.6	97.0	99.0	.
Cc1ccc(Nc2ncc3c(n2)CC(C)(C)CC3=O)cc1	4.0	-0.356	2.1	4.6	103.0	102.0	.
CCN1CCN(S(=O)(=O)c2ccc(Cl)c(C(=O)N(C)Cc3ccc(C(C)(C)C)cc3)c2)CC1	.	.	-21.4	3.1	.	.	.
C=CCn1c(-c2oc3nc(-c4ccccc4)cc(-c4ccccc4)c3c2N)n[nH]c1=S	-5.0	0.0733	42.1*	-2.1	86.0	95.0	35.1	ATG4B confirm=69.5*

Screening results from PubChem BioAssay.
